Screening results (PubChem BioAssay)
Compounds with a hit are over-represented: about 2.4% of the library has one in this group of screens.
ROMK mod: human ROMK K+ channel modulation, primary screen; P48048; Tet-inducible ROMK, thallium flux fluorescence; actives lie on both sides; B-score at 10 µM; actives 2% (n = 130,000); AID 1918;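 active means signal ratio slope over the read window, or its plate-corrected B-score, at least 3 SD from the plate mean, either direction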;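 further: B-score of the F/F0 ratio slope over 7 to 12 s after thallium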
Target sequence (P48048 whole entry, looked up): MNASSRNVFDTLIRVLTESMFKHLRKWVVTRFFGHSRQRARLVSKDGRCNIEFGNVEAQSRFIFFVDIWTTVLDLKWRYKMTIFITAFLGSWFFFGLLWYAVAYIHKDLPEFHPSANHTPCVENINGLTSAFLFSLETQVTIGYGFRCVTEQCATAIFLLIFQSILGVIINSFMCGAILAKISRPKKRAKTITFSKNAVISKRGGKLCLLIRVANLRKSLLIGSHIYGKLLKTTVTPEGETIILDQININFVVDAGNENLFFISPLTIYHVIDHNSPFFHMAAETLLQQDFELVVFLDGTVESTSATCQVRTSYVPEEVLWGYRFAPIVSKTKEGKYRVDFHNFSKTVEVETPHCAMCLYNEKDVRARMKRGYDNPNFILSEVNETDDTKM
HSV replic up: increases HSV replication in cells; HSV replication augmentation in cells, fold increase; maximum fold increase; actives 0.005% (n = 220,000); in the data active means maximum fold increase above about 1.5; inconclusive means no clear call, values can overlap the other calls; tested in PC3 cells
Insulin prom inh: TRM-6 insulin promoter activity inhibition | TRM-6 cells (human fetal islet line), insulin promoter-eGFP reporter, imaging; reporter expression induced with tamoxifen | inhibition, % at 2 µM | actives 0.9% (n = 130,000) | AID 1273;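 active means inhibition above the mean plus 3 SD, with well images judged a real hit on visual review, cut at about 60% in these data, passing the limit was not always enough; inconclusive means inhibition over the cutoff but images rejected on review; inactive means inhibition not above the cutoff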
MT stabilizer: microtubule stabilizers in HeLa cells. HeLa tubulin immunostaining HCS, 24 h; share of cells brighter than vehicle mean+2SD. % tubulin-high responders, % at 10 µM. actives 0.83% (n = 200,000). AID 2205;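 active means plate Z-score above 3 for both tubulin-high and condensed-nucleus cell shares, with cell loss under 80%, at 10 µM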;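 further: anti alpha tubulin signal scored within the nucleus-defined area of each cell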
b-catenin transl: modulators of beta-catenin nuclear translocation; HeLa beta-catenin nuclear translocation, immunofluorescence imaging; nuclear translocation activity, % at 5 µM; actives 0.3% (n = 190,000);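 active means nuclear translocation activity above 50% at 5 µM, with a well cell count of 50 or more; inconclusive means wells under 50 cells across six images, flagged as toxic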;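 further: per-cell ratio of nuclear to cytoplasmic median beta-catenin stain intensity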
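Read-out: Nuclear/cytoplasmic beta-catenin signal ratio, % activation | Assay system: Human HeLa cell line | Times: 24 h compound exposure at 37°C, 5% CO2 | Signal: Fluorescence imaging of beta-catenin antibody stain plus DAPI | Dosing: 5 µM primary, 0.02–20 µM confirmation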
Each line names hits and unclear results; the compound was inactive in the other large screens.

CCN1C(=O)C(C(=O)c2ccccc2)SC1=S (stereo unspecified)	none
CC(C)c1ccc2[nH]c(O)c(N=NC(=S)NCCc3ccccc3)c2c1	none (no result: ROMK mod, Insulin prom inh)
CCN(CC)c1cc(C)c2cc(NC(=O)c3ccc(Br)o3)ccc2n1	none (no result: ROMK mod)
COc1ccc(-c2[nH]ncc2/C=C(\C#N)C(=O)NC2CC2)cc1	Insulin prom inh 73 (no result: b-catenin transl)
Cc1ccnc(N2CCC(C(=O)Nc3cccc(C(F)(F)F)c3)CC2)n1	none (no result: ROMK mod, Insulin prom inh)
O=C(CCCc1ccccc1)N1CCN(c2ccc([N+](=O)[O-])cc2)CC1	none (no result: ROMK mod)
COc1cc(CNCCSc2nnnn2C)cc(Br)c1OCc1ccccc1	none (no result: Insulin prom inh)
CCOC(=O)c1c(C)[nH]c(C(=O)N/N=C\c2ccccc2Cl)c1C	MT stabilizer 22.6 (no result: ROMK mod, Insulin prom inh)
CCN(CC)c1ccc(NC(=O)c2ccccc2Br)cc1S(=O)(=O)Nc1ccccc1OC	none (no result: ROMK mod, b-catenin transl)
Cc1cc(-c2nnc(CCC(=O)NC(Cc3ccccc3)c3ccccc3)o2)no1 (stereo unspecified)	none (no result: Insulin prom inh)
O=C(NCC1OCCc2ccccc21)c1cc(COc2ccc(F)cc2Cl)on1 (stereo unspecified)	none (no result: Insulin prom inh)
COc1cc(S(=O)(=O)n2nnc3ccccc32)c(OC)cc1Cl	ROMK mod -2.31
Oc1cccc(C2c3[nH]c4ccccc4c3CCN2Cc2ccc3c(c2)CCO3)c1 (stereo unspecified)	MT stabilizer 8.2 (no result: Insulin prom inh)
COc1ccc(/C=C/C2=CCN(Cc3ccc(OC)cc3)CC2)cc1	none (no result: ROMK mod, b-catenin transl)
O=C1CC(c2cc(Br)ccc2F)c2cc3c(cc2N1)CCC3 (stereo unspecified)	none (no result: ROMK mod)
CCc1cc2c3c(c(=O)oc2cc1OC)CCCC3	none (no result: ROMK mod, b-catenin transl)
CCOC(=O)c1sc(N)c(C(=O)Nc2ccccc2OC)c1C	MT stabilizer 22, b-catenin transl 80
COc1ccc(Cl)cc1S(=O)(=O)n1cnc2ccccc21	MT stabilizer 26.4 (no result: Insulin prom inh)
Cc1ccc(/C=C/C(=O)N2CCc3ccccc32)o1	MT stabilizer 10 (no result: ROMK mod, b-catenin transl)
Nc1ccc2c(c1)CC(=O)c1ccccc1S2	Insulin prom inh 77
CC(C)NC(=O)C(OC(=O)c1ccccc1)C(OC(=O)c1ccccc1)C(=O)O (stereo unspecified)	none (no result: ROMK mod)
CCOCCCNC(=O)c1ccc2c(c1)OCO2	none (no result: ROMK mod, b-catenin transl)
COc1ccc(C2=NOC(C(=O)NCc3ccccc3)C2)cc1 (stereo unspecified)	b-catenin transl 153.7 (no result: ROMK mod, HSV replic up)
COc1ccc(NC(=O)CSc2nc3ccccc3c3nc4ccccc4n23)cc1	MT stabilizer 25.0 (no result: Insulin prom inh)
CCN(CC)C(=O)c1sc2c(c1C)c(=O)n(-c1ccc(C)c(C)c1)c(=O)n2CC(=O)NCC1CCCO1 (stereo unspecified)	Insulin prom inh 83
Cc1ccc(S(=O)(=O)N(CC(=O)N=Nc2c(O)[nH]c3ccccc23)c2cccc(C)c2)cc1	MT stabilizer 19, b-catenin transl 64
O=C1C=C(Nc2ccc(O)cc2)CC(c2ccco2)C1 (stereo unspecified)	MT stabilizer 46
O=C(Nc1ccncc1)C1CCCN(S(=O)(=O)c2cccc3cccnc23)C1 (stereo unspecified)	MT stabilizer 21.8, b-catenin transl 88.4 (no result: ROMK mod, Insulin prom inh)
O=C(OC[C@@H]1CCCN2CCCC[C@H]12)c1cc2ccccc2oc1=O	none (no result: b-catenin transl)
O=C(O)CCC(=O)Nc1nnc(C(F)(F)F)s1	none (no result: ROMK mod)
Cc1ccc(C)c(NC(=O)CSc2nc3ccc(N4C(=O)c5ccccc5C4=O)cc3s2)c1	none
Cc1ccc(S(=O)(=O)c2c(C)nn(C(C)(C)C)c2OC(=O)C2CCCC2)cc1	Insulin prom inh 82 (no result: ROMK mod)
CC1CCC(NC(=O)c2ccc3c(c2)S(=O)(=O)c2ccccc2C3=O)CC1 (stereo unspecified)	none (no result: ROMK mod, Insulin prom inh, MT stabilizer, b-catenin transl)
CC(=O)c1cc(C#N)c(Oc2ccc(Cl)cc2Cl)nc1C	none (no result: ROMK mod, Insulin prom inh, b-catenin transl)
COc1cccc(C2=NOC(C(=O)NCc3ccccc3)C2)c1 (stereo unspecified)	MT stabilizer 18.9, b-catenin transl 131.1 (no result: ROMK mod, HSV replic up)
CCC1(CC)NC(=O)NC1=O	Insulin prom inh 91 (no result: ROMK mod, b-catenin transl)
N#C/C(=C\c1cn[nH]c1-c1ccc(Cl)cc1)C(=O)NC1CC1	Insulin prom inh 79 (no result: ROMK mod)
N#Cc1c(NC(=O)CCn2cnc3ccccc3c2=O)oc(-c2ccccc2)c1-c1ccccc1	Insulin prom inh 75.0 (no result: b-catenin transl)
CCOC(=O)c1[nH]cnc1C(=O)Nc1ccccc1OC	none
Cc1c(C#N)c(O)n(C)c(=O)c1N=Nc1ccc(S(N)(=O)=O)cc1	Insulin prom inh 65
O=c1[nH]c2ccc(S(=O)(=O)NCc3ccccc3)cc2[nH]1	none (no result: Insulin prom inh)
COc1cc(C2CC(=O)c3cnc(N4CCN(Cc5ccccc5)CC4)nc3C2)cc(OC)c1OC (stereo unspecified)	MT stabilizer 43, b-catenin transl 83 (no result: Insulin prom inh)
CCOC(=O)C1=NOC(COc2ccccc2C=O)C1 (stereo unspecified)	none
CC1CCC(C(C)C)C(OC(=O)C[n+]2cccc(C(N)=O)c2)C1 (stereo unspecified)	none (no result: ROMK mod)
COC(=O)c1sc(N)c(C(=O)OC)c1COC(=O)c1c(C)noc1C	MT stabilizer 55.8 (no result: ROMK mod, Insulin prom inh)
Cc1ccn2c(NC(=O)C(C)(C)Oc3ccc(Cl)cc3)c(-c3cccs3)nc2c1	none (no result: ROMK mod, Insulin prom inh)
